ChEMBL document CHEMBL2385063, “Identification of 2-(2-(1-naphthoyl)-8-fluoro-3,4-dihydro-1H-pyrido[4,3-b]indol-5(2H)-yl)acetic acid (setipiprant/ACT-129968), a potent, selective, and orally bioavailable chemoattractant receptor-homologous molecule expressed on Th2 cells (CRTH2) antagonist” (J Med Chem, 2013)
Values after ≈ are worked out from the molar mass of the structure shown.

Columns and labels:
[1] = molecular target: T1, Prostaglandin D2 receptor (Homo sapiens, UniProt Q13258); test: Displacement of [3H]PGD2 from recombinant human prostanoid DP1 receptor expressed in CHO cells after 90 mins by scintillation counting analysis; assay type: cell-based
T1 sequence (Q13258 whole entry): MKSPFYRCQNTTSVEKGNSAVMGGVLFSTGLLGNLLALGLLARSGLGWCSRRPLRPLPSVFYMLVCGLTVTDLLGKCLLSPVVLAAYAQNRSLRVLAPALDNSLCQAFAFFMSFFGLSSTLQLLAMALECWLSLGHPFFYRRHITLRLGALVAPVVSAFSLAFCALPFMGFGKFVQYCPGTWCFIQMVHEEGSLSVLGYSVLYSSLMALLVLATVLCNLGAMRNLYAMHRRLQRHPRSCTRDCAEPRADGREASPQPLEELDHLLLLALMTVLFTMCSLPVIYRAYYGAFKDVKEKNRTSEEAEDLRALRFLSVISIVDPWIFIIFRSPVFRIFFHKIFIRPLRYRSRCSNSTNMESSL
Method in brief: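 Competitive binding with CHO cells stably expressing high levels of recombinant hDP1, using [3H]PGD2 as ligand; IC50 reported.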

[2] = Elimination half life in human plasma at 1 mM by HR-LC-MS analysis; assay type: ADME, cell-free; conditions: read-out: beta t1/2
[3] = Intrinsic clearance in human liver microsomes measured per mg of protein at 1 uM by LC/MS-MS analysis; assay type: ADME, Microsome; conditions: read-out: CLH
[4] = Solubility of the compound in aqueous buffer at pH 4; assay type: physicochemical
Method in brief: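 Compound was stirred in water, 60 mM citrate buffer pH 4 or 70 mM phosphate buffer pH 7 at 300 rpm, 25 °C, for 24 h. The mixture was filtered, and the filtrate concentration was measured by HPLC-UV at 250 nm against a calibration curve.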

[5] = molecular target: Cytochrome P450 3A4 (Homo sapiens, UniProt P08684); test: Inhibition of CYP3A4 in human liver microsomes assessed as midazolam-1'-hydroxylation by LC-MS/MS analysis; assay type: ADME, Microsome
Sequence of Cytochrome P450 3A4 (P08684 whole entry): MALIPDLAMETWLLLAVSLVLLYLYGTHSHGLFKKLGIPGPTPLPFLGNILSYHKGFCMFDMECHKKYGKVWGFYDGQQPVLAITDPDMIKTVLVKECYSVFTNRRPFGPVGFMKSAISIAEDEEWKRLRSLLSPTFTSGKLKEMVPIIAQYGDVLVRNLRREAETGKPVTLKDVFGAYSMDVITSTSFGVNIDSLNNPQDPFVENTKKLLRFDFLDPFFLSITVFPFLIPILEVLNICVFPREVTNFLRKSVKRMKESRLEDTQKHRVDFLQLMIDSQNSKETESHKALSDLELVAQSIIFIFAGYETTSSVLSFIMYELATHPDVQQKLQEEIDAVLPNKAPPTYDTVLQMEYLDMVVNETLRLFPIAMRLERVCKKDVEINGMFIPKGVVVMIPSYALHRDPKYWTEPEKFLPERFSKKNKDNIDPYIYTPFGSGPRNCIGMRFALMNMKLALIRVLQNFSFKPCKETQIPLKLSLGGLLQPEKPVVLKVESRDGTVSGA

[6] = Half life in simulated gastric fluid at 2 uM by LC-MS analysis; assay type: physicochemical
Method in brief: (§1)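 Compounds were incubated in simulated gastric fluid for 1 h or simulated intestinal fluid for 4 h. Unchanged parent was quantified by LC-MS.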

[7] = molecular target: T2, Prostaglandin D2 receptor 2 (Homo sapiens, UniProt Q9Y5Y4); test: Antagonist activity at CRTH2 receptor in human eosinophils assessed as inhibition of PGD2-induced cell shape change incubated for 1 hr prior to PGD2 induction measured after 5 mins by FACS flow cytometric analysis in presence of human plasma; conditions: in the assay text read “incubated for 10 mins” for “incubated for 1 hr”
T2 sequence (Q9Y5Y4 whole entry): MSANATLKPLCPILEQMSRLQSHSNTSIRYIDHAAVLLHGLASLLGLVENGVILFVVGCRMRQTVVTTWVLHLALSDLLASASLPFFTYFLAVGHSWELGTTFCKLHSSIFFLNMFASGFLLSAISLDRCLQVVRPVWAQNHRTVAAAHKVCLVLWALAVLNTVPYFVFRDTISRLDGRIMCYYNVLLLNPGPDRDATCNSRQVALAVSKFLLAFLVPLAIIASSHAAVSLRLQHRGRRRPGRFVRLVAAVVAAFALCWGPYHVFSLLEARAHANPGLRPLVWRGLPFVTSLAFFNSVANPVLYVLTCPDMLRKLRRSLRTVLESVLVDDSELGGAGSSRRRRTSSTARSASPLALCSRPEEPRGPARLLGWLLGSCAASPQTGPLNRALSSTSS
Method in brief: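 Polymorphonuclear cells isolated from healthy-donor blood on a Polymorphprep gradient (500g, 30 min), erythrocytes lysed hypotonically. Cells stained 1 h with CD49d-APC, mixed with human plasma, preincubated with antagonist, then stimulated with 15 nM PGD2 for 5 min at 37 °C. Fixed in cold 1% paraformaldehyde. Eosinophils gated by CD49d/SSC; activation read as % cells with raised forward scatter.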

[8] = Intrinsic clearance in rat liver microsomes measured per mg of protein at 1 uM by LC/MS-MS analysis; assay type: ADME, Microsome; conditions: read-out: CLH
[9] = n-octanol-KH2PO4-Na2HPO4 buffer partition coefficient, log D of the compound at pH 7.4 by shake flask method; assay type: physicochemical
[10] = molecular target: T3, Prostaglandin G/H synthase 1 (Ovis aries) (UniProt P05979); test: […] at ovine COX-1 at 10 uM relative to control; design: scale not given: the % may be the effect or the level left
T3 sequence (whole entry): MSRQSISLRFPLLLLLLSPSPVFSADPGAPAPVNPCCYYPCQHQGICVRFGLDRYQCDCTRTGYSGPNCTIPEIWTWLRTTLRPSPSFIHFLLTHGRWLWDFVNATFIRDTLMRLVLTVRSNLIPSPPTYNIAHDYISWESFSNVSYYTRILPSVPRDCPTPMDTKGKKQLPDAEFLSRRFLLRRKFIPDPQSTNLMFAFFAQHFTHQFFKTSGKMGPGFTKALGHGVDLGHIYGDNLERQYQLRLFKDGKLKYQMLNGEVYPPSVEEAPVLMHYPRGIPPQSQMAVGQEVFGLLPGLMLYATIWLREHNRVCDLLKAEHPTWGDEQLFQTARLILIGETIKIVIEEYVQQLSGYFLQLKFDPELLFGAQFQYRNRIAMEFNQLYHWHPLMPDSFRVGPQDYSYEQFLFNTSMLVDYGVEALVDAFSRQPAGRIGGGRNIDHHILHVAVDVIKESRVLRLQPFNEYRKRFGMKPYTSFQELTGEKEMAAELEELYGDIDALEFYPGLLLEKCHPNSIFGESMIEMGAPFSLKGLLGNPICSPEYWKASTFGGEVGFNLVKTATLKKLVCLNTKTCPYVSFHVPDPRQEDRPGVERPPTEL
Method in brief: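 Ovine COX-1 activity measured with a commercial kit, following the manufacturer's protocol. Compounds were tested in duplicate at 10 μM final concentration. Activity is expressed as inhibition relative to control.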

[11] = molecular target: Cytochrome P450 2D6 (Homo sapiens, UniProt P10635); test: Inhibition of CYP2D6 in human liver microsomes assessed as dextromethorphan O-demethylation by LC-MS/MS analysis; assay type: ADME, Microsome
Sequence of Cytochrome P450 2D6 (P10635 whole entry): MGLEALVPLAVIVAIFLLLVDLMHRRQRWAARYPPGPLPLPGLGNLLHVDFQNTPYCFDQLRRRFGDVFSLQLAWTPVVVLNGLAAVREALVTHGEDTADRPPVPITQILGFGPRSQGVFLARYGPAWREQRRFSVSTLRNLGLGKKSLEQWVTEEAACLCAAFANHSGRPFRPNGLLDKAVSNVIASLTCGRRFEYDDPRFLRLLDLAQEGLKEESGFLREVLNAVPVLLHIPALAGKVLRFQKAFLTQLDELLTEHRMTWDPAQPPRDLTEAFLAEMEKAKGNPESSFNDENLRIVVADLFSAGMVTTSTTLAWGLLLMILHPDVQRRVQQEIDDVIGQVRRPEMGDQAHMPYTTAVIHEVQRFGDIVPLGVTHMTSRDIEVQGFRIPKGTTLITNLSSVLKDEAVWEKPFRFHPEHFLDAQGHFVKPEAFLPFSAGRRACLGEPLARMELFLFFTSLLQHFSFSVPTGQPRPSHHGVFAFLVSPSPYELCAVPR

[12] = species on record: Homo sapiens; test: Selectivity factor, ratio of IC50 for recombinant human prostanoid DP1 receptor to IC50 for recombinant human CRTH2 receptor
Method in brief: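 hDP₁ IC₅₀ came from competitive [³H]PGD₂ binding on CHO cells stably overexpressing recombinant hDP₁. hCRTh2 IC₅₀ came from [³H]PGD₂ (2.5 nM) displacement on membranes of HEK-293 cells stably expressing hCRTh2, incubated 90 min at room temperature, filtered and counted. f_Sel = IC₅₀(hDP₁)/IC₅₀(hCRTh2).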

[13] = molecular target: Cytochrome P450 2C9 (Homo sapiens, UniProt P11712); test: Inhibition of CYP2C9 in human liver microsomes assessed as diclofenac 4'-hydroxylation by LC-MS/MS analysis; assay type: ADME, Microsome
Sequence of Cytochrome P450 2C9 (P11712 whole entry): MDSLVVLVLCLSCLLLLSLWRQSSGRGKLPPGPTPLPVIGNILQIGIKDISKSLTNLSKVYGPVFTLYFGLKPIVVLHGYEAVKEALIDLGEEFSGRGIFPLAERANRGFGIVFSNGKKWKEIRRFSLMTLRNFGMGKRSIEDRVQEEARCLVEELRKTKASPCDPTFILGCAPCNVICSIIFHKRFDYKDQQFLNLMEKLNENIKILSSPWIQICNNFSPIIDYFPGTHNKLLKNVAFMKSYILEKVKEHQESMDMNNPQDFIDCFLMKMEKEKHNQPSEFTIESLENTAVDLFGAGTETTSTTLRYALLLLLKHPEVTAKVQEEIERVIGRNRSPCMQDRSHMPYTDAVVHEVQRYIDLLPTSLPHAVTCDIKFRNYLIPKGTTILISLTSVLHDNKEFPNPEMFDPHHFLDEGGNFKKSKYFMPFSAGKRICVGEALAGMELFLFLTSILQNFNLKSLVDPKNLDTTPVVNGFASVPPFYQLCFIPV

[14] = Half life in simulated intestinal fluid at 2 uM by LC-MS analysis; assay type: physicochemical; method in brief: as §1
[15] = Intrinsic clearance in rat hepatocytes measured per 10^6 cells at 1 uM by LC/MS-MS analysis; assay type: ADME, cell-based, Hepatocyte; conditions: read-out: CLH
[16] = molecular target: T2, Prostaglandin D2 receptor 2; test: Antagonist activity at CRTH2 receptor in human eosinophils assessed as inhibition of PGD2-induced cell shape change incubated for 10 mins prior to PGD2 induction measured after 5 mins by FACS flow cytometric analysis in presence of human plasma

| Compound | IC50 [1] | half-life [2] | microsomal CLint at 1 µM [3] | solubility [4] | IC50 [5] | half-life at 2 µM [6] | IC50 [7] | microsomal CLint at 1 µM [8] | logD [9] | Activity [10] | IC50 [11] | Ratio IC50 [12] | IC50 [13] | half-life at 2 µM [14] | hepatocyte CLint at 1 µM [15] | IC50 [16] |
| --- | --- | --- | --- | --- | --- | --- | --- | --- | --- | --- | --- | --- | --- | --- | --- | --- |
| O=C(O)Cn1c2c(c3cc(F)ccc31)CN(C(=O)Cc1cccc3ccccc13)CC2 | > 10000 nM | > 4 h | 6 µL/min/mg | 21 µg/mL (≈ 50.4 µM) | > 50000 nM | > 1 h | 275 nM | 63 µL/min/mg | 0.2 | < 30% | > 50000 nM | > 2500 | 16000 nM | > 4 h |  |  |
| CCc1ccc(-c2ccc(C(=O)N3CCc4c(c5ccccc5n4CC(=O)O)C3)cc2)cc1 | 780 nM | > 4 h | 85 µL/min/mg | 1 µg/mL (≈ 2.28 µM) | > 50000 nM | > 1 h | 240 nM | 31 µL/min/mg | 1.8 | < 30% | > 50000 nM | 195 | 14000 nM | > 4 h | 5.3 µL/min/1e6 cells |  |
| Cc1ccc2c(c1)c1c(n2CC(=O)O)CCN(C(=O)c2cccc3ccccc23)C1 | 2700 nM |  |  |  |  |  | 340 nM |  |  | < 30% |  | 540 |  |  |  |  |
| O=C(O)Cn1c2c(c3cc(F)cc(Cl)c31)CN(C(=O)c1cccc3ccccc13)CC2 | 310 nM |  |  |  |  |  |  |  |  | < 30% |  | 4.1 |  |  |  |  |
| O=C(O)Cn1c2c(c3cc(C(F)(F)F)ccc31)CN(C(=O)c1cccc3ccccc13)CC2 | 2200 nM |  |  |  |  |  |  |  |  | < 30% |  | 200 |  |  |  | 180 nM |
| O=C(O)Cn1c2c(c3cc(F)ccc31)CN(C(=O)Cc1c[nH]c3ccccc13)CC2 | > 10000 nM | > 4 h | < 4 µL/min/mg | 115 µg/mL (≈ 284 µM) | > 50000 nM | > 1 h | 50 nM | 23 µL/min/mg | -0.3 | < 30% | > 50000 nM | > 2000 | > 50000 nM | > 4 h |  |  |
| O=C(O)Cn1c2c(c3ccccc31)CN(C(=O)c1cccc(Cl)c1)CC2 | > 10000 nM | > 4 h | 5 µL/min/mg | 180 µg/mL (≈ 488 µM) | > 50000 nM | > 1 h | 50 nM | 24 µL/min/mg | -0.5 | < 30% | > 50000 nM | > 1000 | > 50000 nM | > 4 h | 1.4 µL/min/1e6 cells |  |
| O=C(O)Cn1c2c(c3ccccc31)CN(C(=O)c1ccccc1)CC2 |  | > 4 h | 5 µL/min/mg |  |  | > 1 h |  | < 4 µL/min/mg | -1.2 | < 30% |  | > 580 | 15000 nM | > 4 h | 0.9 µL/min/1e6 cells | 110 nM |
| O=C(O)Cn1c2c(c3cc(F)ccc31)CN(C(=O)c1cccc(Cl)c1)CC2 | > 10000 nM | > 4 h | < 4 µL/min/mg | 140 µg/mL (≈ 362 µM) | > 50000 nM | > 1 h | 60 nM | < 4 µL/min/mg | -0.3 | < 30% | > 50000 nM | > 1100 | > 50000 nM | > 4 h | 1.9 µL/min/1e6 cells |  |
| O=C(O)Cn1c2c(c3cc(F)ccc31)CN(C(=O)CCc1cccc3ccccc13)CC2 | > 10000 nM |  |  |  |  |  |  |  |  | < 30% |  | > 1000 |  |  |  | 210 nM |
